Results as given in paper PMC7893122 (Acta Pharmaceutica Sinica. B, 2020).

Assays:
BRD4 (BD1) = BRD4 (BD1) (Homo sapiens, UniProt O60885); experiment: Homogeneous time-resolved fluorescence binding assay, BRD4; conditions: IC50 BRD4 (BD1), mean ± SD from three separate experiments
[1] = tested on: HH signaling pathway (GLI-responsive firefly luciferase reporter); experiment: Dual luciferase reporter assay; format: cell-based; conditions: read-out: IC50 GLI-luc reporter
hERG channel = hERG channel (Homo sapiens, UniProt Q12809); experiment: hERG inhibition; format: cell-based
[2] = Pharmacokinetics in Sprague–Dawley rats; format: in vivo; conditions: rat
H3132 = experiment: Cell growth inhibition; format: cell-based; conditions: 72 h
How it was run: (§1)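 Cells seeded in 96-well plates and incubated overnight. DMSO stocks of test compound were thawed at room temperature, diluted with saline to working concentrations, and added for 72 h. Growth read by CCK-8 assay, giving IC50/GI50.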

N87 = experiment: Cell growth inhibition; format: cell-based; conditions: 72 h
How it was run: as §1

HT1080 = experiment: Cell growth inhibition; format: cell-based; conditions: Homo sapiens, HT-1080, 72 h
How it was run: as §1

Colo680N = experiment: Cell growth inhibition; format: cell-based; conditions: Homo sapiens, COLO-680N, 72 h
How it was run: as §1

HSC-2 = experiment: Cell growth inhibition; format: cell-based; conditions: Homo sapiens, HSC-2, 72 h
How it was run: as §1

KYSE450 = experiment: Cell growth inhibition; format: cell-based; conditions: Homo sapiens, KYSE-450, 72 h
How it was run: as §1

TOV-21G = experiment: Cell growth inhibition; format: cell-based; conditions: Homo sapiens, TOV21G, 72 h
How it was run: as §1

CAL27 = experiment: Cell growth inhibition; format: cell-based; conditions: Homo sapiens, CAL-27, 72 h
How it was run: as §1

SKM-1 = experiment: Cell growth inhibition; format: cell-based; conditions: Homo sapiens, SKM-1, 72 h
How it was run: as §1

H1975 = experiment: Cell growth inhibition; format: cell-based; conditions: Homo sapiens, NCI-H1975, 72 h
How it was run: as §1

DOHH-2 = experiment: Cell growth inhibition; format: cell-based; conditions: Homo sapiens, DOHH-2, 72 h
How it was run: as §1

CHL normal cell line = experiment: Cell growth inhibition; format: cell-based; conditions: 72 h
How it was run: as §1

GLI1 = experiment: GLI-luciferase activity in light2 cells after transfection with GLI1; format: cell-based; conditions: read-out: IC50, GLI-luciferase activity provoked by forced expression of GLI1
How it was run: (§2)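 Light2 cells (NIH-3T3 stably carrying GLI-responsive firefly luciferase and renilla expression vector) lipofected with FLAG-GLI1 or MYC-GLI2-FL. Test compound added 24 h post-transfection, then 36 h exposure. Dual-luciferase read-out, firefly normalised to TK-renilla.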

GLI2 = experiment: GLI-luciferase activity in light2 cells after transfection with GLI2; format: cell-based; conditions: read-out: IC50, GLI-luciferase activity provoked by forced expression of GLI2
How it was run: as §2

SMO^WT = experiment: GLI-luciferase activity in light2 cells with ectopic SMO^WT; format: cell-based; conditions: read-out: IC50, GLI-luciferase activity induced by SMO^WT
How it was run: (§3)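 NIH-3T3-derived light2 reporter cells (stable GLI-responsive firefly luciferase plus renilla vector) with forced SMO expression, exposed to test compound for 36 h. Dual-luciferase kit read-out; firefly signal normalised to TK-renilla.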

SMO^D473H = experiment: GLI-luciferase activity in light2 cells with ectopic SMO^D473H; format: cell-based; conditions: read-out: IC50, GLI-luciferase activity induced by SMO^D473H
How it was run: as §3

SMO^W535L = experiment: GLI-luciferase activity in light2 cells with ectopic SMO^W535L; format: cell-based; conditions: read-out: IC50, GLI-luciferase activity induced by SMO^W535L
How it was run: as §3

endogenous GLI2 = experiment: Western blot of endogenous GLI2 in light2 cells; format: cell-based; conditions: 25 at 10 and 100 nmol/L, GDC-0449 100 nmol/L
How it was run: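 Light2 cells treated with test compound, lysed in LDS sample buffer, and run on SDS-PAGE. Immunoblotting used anti-GLI2 (1:1000), with GAPDH (1:5000) as reference.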

GLI2-MYC = experiment: Western blot of exogenous GLI2-MYC in transfected light2 cells; format: cell-based; conditions: light2 cells transfected with GLI2-MYC
How it was run: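 Light2 cells lipofected with FLAG-GLI1 or MYC-GLI2-FL; test compound added 24 h after transfection. Lysis in LDS sample buffer, then SDS-PAGE. Immunoblots probed with tag or GLI2 antibodies (1:1000), with GAPDH (1:5000) as reference.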

[3] = tested on: SMOA1 MB allografts (SMO^W539L); experiment: SMOA1 MB allograft model; format: in vivo, nude mice; conditions: bid
How it was run: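 Primary SMOA1 MB allografts from ND2:SMOA1 transgenic mice grafted subcutaneously into nude mice. Dosing started at 100–150 mm3 tumour size: test compound p.o. twice daily, vehicle 0.5% CMC-Na, n ≥ 3 per group. Caliper measurement every 3 days; volume = 0.5 × length × width². Body weight tracked; group means ± SEM.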

[4] = Sprague-Dawley, plasma, iv, 1 mg/kg
[5] = Sprague-Dawley, plasma, po, 3 mg/kg

hERG channel, sequence (Q12809 whole entry): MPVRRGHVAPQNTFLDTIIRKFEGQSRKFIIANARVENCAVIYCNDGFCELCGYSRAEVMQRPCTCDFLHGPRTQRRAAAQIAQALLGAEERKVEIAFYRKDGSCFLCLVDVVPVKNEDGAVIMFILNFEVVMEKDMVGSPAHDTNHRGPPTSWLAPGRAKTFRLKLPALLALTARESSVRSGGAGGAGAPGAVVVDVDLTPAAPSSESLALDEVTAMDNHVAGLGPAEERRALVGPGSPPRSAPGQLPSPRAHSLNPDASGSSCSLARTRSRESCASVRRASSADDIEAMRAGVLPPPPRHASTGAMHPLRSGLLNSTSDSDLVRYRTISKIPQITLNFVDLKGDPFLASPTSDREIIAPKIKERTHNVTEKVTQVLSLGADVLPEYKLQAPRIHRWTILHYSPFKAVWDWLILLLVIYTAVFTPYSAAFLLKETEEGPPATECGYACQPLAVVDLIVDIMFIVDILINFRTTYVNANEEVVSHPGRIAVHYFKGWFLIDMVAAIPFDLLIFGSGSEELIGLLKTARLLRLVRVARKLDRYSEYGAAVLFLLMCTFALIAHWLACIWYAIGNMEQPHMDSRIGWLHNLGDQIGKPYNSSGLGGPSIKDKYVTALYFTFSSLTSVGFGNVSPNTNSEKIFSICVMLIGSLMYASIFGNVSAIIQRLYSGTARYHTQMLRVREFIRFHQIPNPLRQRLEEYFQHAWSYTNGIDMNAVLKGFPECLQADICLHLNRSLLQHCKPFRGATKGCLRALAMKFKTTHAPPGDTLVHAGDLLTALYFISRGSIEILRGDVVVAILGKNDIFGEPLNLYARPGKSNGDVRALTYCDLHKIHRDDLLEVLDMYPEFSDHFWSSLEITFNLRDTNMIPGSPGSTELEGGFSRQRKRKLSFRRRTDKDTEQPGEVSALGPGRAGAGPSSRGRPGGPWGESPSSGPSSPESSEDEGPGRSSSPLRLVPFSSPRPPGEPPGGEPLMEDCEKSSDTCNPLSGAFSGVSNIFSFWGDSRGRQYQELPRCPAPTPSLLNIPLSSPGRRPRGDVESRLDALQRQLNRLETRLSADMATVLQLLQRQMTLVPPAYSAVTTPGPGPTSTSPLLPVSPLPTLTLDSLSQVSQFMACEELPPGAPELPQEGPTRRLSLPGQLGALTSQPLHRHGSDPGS

Q: With `Cn1cc(-c2cc(N3CCCCS3(=O)=O)ccc2Oc2ccc(F)cc2F)c2c(F)c[nH]c2c1=O` [Compound 25] as the compound, how does the IC50 (BRD4 (BD1)) read?
A: 1.51 ± 0.43 nM

Q: And the IC50 [1]?
A: 0.48 ± 0.08 nM

Q: What about the IC50 (hERG channel) of the same compound?
A: 27300 nM

Q: What about the AUC(0-inf) [2, 4] of the same compound?
A: 614 ng·h/mL

Q: And the AUC(0-t) [2, 4]?
A: 614 ng·h/mL

Q: And the MRT inf [2, 4]?
A: 46.2 min

Q: What about the clearance [2, 4] of the same compound?
A: 27.2 mL/min/kg

Q: And the half-life [2, 4]?
A: 32.4 min

Q: What about the AUC(0-inf) [2, 5] of the same compound?
A: 406 ng·h/mL

Q: What about the AUC(0-t) [2, 5] of the same compound?
A: 406 ng·h/mL

Q: What about the Cmax [2, 5] of the same compound?
A: 503 ng/mL

Q: What about the MRT inf [2, 5] of the same compound?
A: 57 min

Q: What about the Tmax [2, 5] of the same compound?
A: 15 min

Q: What about the half-life [2, 5] of the same compound?
A: 57.6 min

Q: And the Vss_obs ([2]; i.v. 1 mg/kg)?
A: 1.258 L/kg

Q: And the GI50 (H3132)?
A: 140 nM

Q: And the GI50 (N87)?
A: 130 nM

Q: What about the GI50 (HT1080) of the same compound?
A: 1000 nM

Q: And the GI50 (Colo680N)?
A: 2300 nM

Q: What about the GI50 (HSC-2) of the same compound?
A: 770 nM

Q: And the GI50 (KYSE450)?
A: 1600 nM

Q: And the GI50 (TOV-21G)?
A: 23 nM

Q: And the GI50 (CAL27)?
A: 110 nM

Q: And the GI50 (SKM-1)?
A: 19 nM

Q: What about the GI50 (H1975) of the same compound?
A: 34 nM

Q: What about the GI50 (DOHH-2) of the same compound?
A: 6.6 nM

Q: What about the GI50 (CHL normal cell line) of the same compound?
A: > 10000 nM

Q: And the IC50 (GLI1)?
A: 0.97 nM

Q: And the IC50 (GLI2)?
A: 2.2 nM

Q: What about the IC50 (SMO^WT) of the same compound?
A: 1.16 nM

Q: What about the IC50 (SMO^D473H) of the same compound?
A: 1.44 nM

Q: What about the IC50 (SMO^W535L) of the same compound?
A: 1.13 nM

Q: And the “Effect on abundance of endogenous GLI2 proteins” value (endogenous GLI2)?
A: dramatically reduced

Q: And the “Effect on expression of exogenous GLI2-MYC” value (GLI2-MYC)?
A: failed to inhibit

Q: What about the Tolerability ([3]; 5 mg/kg p.o.) of the same compound?
A: well tolerant

Q: And the “tumor growth inhibition (TGI)” value ([3]; 5 mg/kg p.o., Fig. 6A)?
A: 83.3%

Q: What about the Tolerability ([3]; 10 mg/kg p.o.) of the same compound?
A: well tolerant

Q: What about the “tumor growth inhibition (TGI)” value ([3]; 10 mg/kg p.o., Fig. 5A) of the same compound?
A: 88.2%

Q: What about the Body weight change ([3]; 10 mg/kg p.o., Fig. 5B) of the same compound?
A: No obvious body weight loss

Q: What about the “tumor growth inhibition (TGI)” value ([3]; 10 mg/kg p.o., Fig. 6A) of the same compound?
A: 87.6%
